Assay results as given in PMC3855065 (MedChemComm, 2013).
Changes are numbered by the printed parent chain.

What was measured:
[1] = molecular target: T1, C. hominis DHFR (Cryptosporidium parvum, UniProt Q27552); experiment: Mode of inhibition: steady-state substrate profile for H2folate and NADPH; type: biochemical
T1 sequence (Q27552 1-521): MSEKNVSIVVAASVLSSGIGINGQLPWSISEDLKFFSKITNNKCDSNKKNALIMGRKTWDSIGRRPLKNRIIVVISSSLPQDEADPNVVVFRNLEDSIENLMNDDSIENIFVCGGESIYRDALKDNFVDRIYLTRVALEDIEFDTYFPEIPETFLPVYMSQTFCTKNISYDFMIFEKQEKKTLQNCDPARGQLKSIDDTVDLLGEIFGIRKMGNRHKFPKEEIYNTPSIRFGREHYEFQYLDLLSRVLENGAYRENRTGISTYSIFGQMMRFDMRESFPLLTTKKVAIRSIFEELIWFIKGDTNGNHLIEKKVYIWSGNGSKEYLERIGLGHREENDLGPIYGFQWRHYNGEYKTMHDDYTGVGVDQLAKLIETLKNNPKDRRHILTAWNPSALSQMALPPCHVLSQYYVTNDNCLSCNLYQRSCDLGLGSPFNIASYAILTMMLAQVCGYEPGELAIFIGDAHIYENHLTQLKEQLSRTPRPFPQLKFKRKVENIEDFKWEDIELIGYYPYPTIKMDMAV
Method in brief: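 Steady-state DHFR activity followed by absorbance at 340 nm. The enzyme was bifunctional TS–DHFR expressed in E. coli BL21 and purified. The test compound, from a DMSO stock, was preincubated with enzyme and substrates for 30 min before the reaction was started. Rates were normalised to an equal-volume DMSO blank. H2folate or NADPH concentration was varied, and mode was assigned from rate profiles and Lineweaver–Burk plots by Michaelis–Menten treatment.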

[2] = molecular target: T2, Human DHFR (Homo sapiens, UniProt P00374); experiment: Steady-state DHFR inhibition assay against the human enzyme; type: biochemical; conditions: up to 1 mM mimetic
T2 sequence (P00374 1-187): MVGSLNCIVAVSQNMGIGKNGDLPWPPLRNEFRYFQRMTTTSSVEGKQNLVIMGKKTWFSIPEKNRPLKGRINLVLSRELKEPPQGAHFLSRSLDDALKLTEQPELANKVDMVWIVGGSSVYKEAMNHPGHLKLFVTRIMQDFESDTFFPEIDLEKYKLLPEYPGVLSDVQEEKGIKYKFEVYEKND
Method in brief: (§1)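 Each reaction (DHFR or TS) was measured spectroscopically at 340 nm under steady-state conditions. The test compound came from a DMSO stock and was incubated with enzyme and substrates for 30 min before initiation. Activity was normalised to an equal-volume DMSO control. All targets were run at identical enzyme and ligand concentrations. Values are mean ± standard deviation.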

[3] = molecular target: T3, C. hominis TS (Cryptosporidium parvum, UniProt Q27552); experiment: Steady-state TS inhibition assay; type: biochemical; conditions: read-out: IC50 C. hominis TS
T3 sequence (Q27552 1-521): T1 sequence (Q27552 1-521)
Method in brief: as §1

[4] = test system: C. hominis Beta Face DHFR; experiment: Steady-state DHFR inhibition assay against Beta Face mutant enzyme; type: biochemical, Cryptosporidium hominis; conditions: Beta Face vs WT ChDHFR
[5] = molecular target: T4, C. hominis Beta Face DHFR (Cryptosporidium parvum, UniProt Q27552, F207A/I196A/L203A/S195A/T199A/V200A); experiment: as above; type: biochemical; conditions: IC50 C. hominis Beta Face DHFR, Beta Face mutant enzyme, steady-state
T4 sequence (Q27552 1-521 S195A/I196A/T199A/V200A/L203A/F207A): T1 sequence (Q27552 1-521) with S195A, I196A, T199A, V200A, L203A, F207A

Row | Structure (SMILES) | Mode of inhibition ([1]; data not shown) | Inhibition of human DHFR [2] | Vmax, NADPH substrate profile ([1]; in the presence of 250 µM compound (1.33 ± 0.02 in the absence)) [µmol/min] | Vmax, H2folate substrate profile ([1]; in the presence of 250 µM compound (1.46 ± 0.03 in the absence)) [µmol/min] | Mode of inhibition for H2folate ([1]; steady-state substrate profile) | Mode of inhibition for NADPH ([1]; steady-state substrate profile) | IC50 [3] [µM] | Potency against Beta Face relative to WT [4] | IC50 [5] [µM]
1 | Cc1ccc(CN(C(=O)Nc2ccc(CCC(=O)O)cc2Cc2ccccc2)C(=O)c2ccc(CCC(=O)O)c(CC(C)C)c2)cc1 [mimetic 1] | noncompetitive mode of inhibition | – | – | – | – | – | – | – | –
2 | CC(C)CN(C(=O)Nc1ccc(CCC(=O)O)cc1Cc1ccccc1)C(=O)c1ccc(OCC(=O)O)c(Cc2ccccc2)c1 [mimetic 2] | – | no inhibition | 0.41 ± 0.01 | 0.48 ± 0.06 | noncompetitive (mixed) inhibitor | noncompetitive inhibitor | 570 ± 60 | at least 10 fold | ~20
